{
  "source": "paper PMC4677462",
  "about": "(Organic & biomolecular chemistry, 2012)",
  "key": {"[1]": {"target": "catalytic domain of PHD2 (residues 181-426) (Homo sapiens, UniProt Q9GZT9)", "sequence (Q9GZT9 181-426)": "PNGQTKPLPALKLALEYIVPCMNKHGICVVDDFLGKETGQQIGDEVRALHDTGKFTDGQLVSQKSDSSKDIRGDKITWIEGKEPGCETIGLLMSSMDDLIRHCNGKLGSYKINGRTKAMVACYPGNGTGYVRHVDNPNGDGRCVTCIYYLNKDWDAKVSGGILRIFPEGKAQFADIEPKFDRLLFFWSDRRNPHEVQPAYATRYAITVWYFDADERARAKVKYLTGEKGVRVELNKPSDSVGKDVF", "experiment": "Non-denaturing ESI-MS binding to PHD2 in presence of Fe", "settings": "standard conditions; for PHD2-iron-compound complex formation / binding of a second iron in ESI-MS: 2 equiv. Fe(II), 1 equiv. compound; for ESI-MS competition with NOG for binding to PHD2: equimolar NOG"}, "PHD2": {"target": "PHD2 (Homo sapiens, UniProt Q9GZT9)", "sequence (Q9GZT9 181-426)": "as above", "experiment": "AlphaScreen PHD2 inhibition assay", "assay_type": "biochemical", "settings": "10μM and 300μM of compounds"}, "HIF-1α [2]": {"tested_on": "HIF-1α", "experiment": "HIF-1α stabilisation immunoblot in Hep3B cells", "assay_type": "cell-based, human", "settings": "for HIF-1α stabilization / HIF-1α stabilization in presence of Fe(II) / Cell-based activity HIF-1α Induction: Hep3B cells, 6 h; for HIF-1α stabilization: absence of added Fe(II); for HIF-1α stabilization in presence of Fe(II): equimolar amount of Fe(II); for Cell-based activity HIF-1α Induction: methyl or ethyl esters (numbers in parentheses) tested, 0.1 mM and 1 mM", "how_it_was_run": "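Confluent human Hep3B hepatoma cells given methyl or ethyl ester forms of test compounds (100 mM DMSO stock) for 6 h under normoxia. Fe(II) experiments added equimolar Fe(II) either at the start or for the final 2 h, with DFO and DMOG as comparators. Whole-cell lysate immunoblots probed with mouse anti-HIF-1α (clone 54).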"}, "[3]": {"tested_on": "HIF prolyl and asparaginyl hydroxylases", "experiment": "HIF-1α prolyl", "assay_type": "cell-based, human", "settings": "RCC4 cells, 1 mM and 2 mM", "how_it_was_run": "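VHL-defective RCC4 renal carcinoma cells carrying empty vector (RCC4/VA), which cannot degrade HIF-1α by the proteasome, grown to confluence and treated 5 h with test compound from 100 mM DMSO stock. Whole-cell lysate immunoblots probed with Hyp564- and HyAsn803-specific antibodies. Signals normalised to HIF-1α band intensity, with β-tubulin/β-actin as loading controls. DMSO negative and DMOG positive controls.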"}, "HIF-1α [4]": {"tested_on": "HIF-1α", "experiment": "HIF-1α stabilisation immunoblot in RCC4/VHL cells", "assay_type": "cell-based, human", "settings": "200 μM and 1mM"}},
  "data": [
    {"smiles": "O=C(O)CCCC(=O)NNC(=O)c1ccccn1", "note": "[Compound 2]", "values": [
      {"measurement": "PHD2-iron-compound complex formation / binding of a second iron in ESI-MS", "setting": "[1]", "result": "formed a two-iron complex with PHD2"},
      {"measurement": "PHD2 inhibition in initial two-concentration screening", "setting": "PHD2", "result": "weak PHD2 inhibitors"}
    ]},
    {"smiles": "COC(=O)CNC(=O)C(=O)OC", "note": "[DMOG, Dimethyloxalyl glycine]", "values": [
      {"measurement": "HIF-1α stabilization", "setting": "HIF-1α [2]", "result": "induced HIF-1α stabilization"},
      {"measurement": "HIF-1α stabilization in presence of Fe(II)", "setting": "HIF-1α [2]", "result": "reduction in HIF-1α stabilization"},
      {"measurement": "Cell-based activity HIF-1α Induction", "setting": "HIF-1α [2]", "result": "Active"},
      {"measurement": "Inhibition of HIF prolyl-hydroxylation", "setting": "[3]", "result": "only partially inhibited"}
    ]},
    {"smiles": "O=C(O)/C=C/C(=O)NNC(=O)c1ccccn1", "note": "[Compound 5]", "values": [
      {"measurement": "HIF-1α upregulation", "setting": "HIF-1α [4]", "result": "upregulated HIF-1α, but to a lesser extent than its ester"},
      {"measurement": "PHD2-iron-compound complex formation / binding of a second iron in ESI-MS", "setting": "[1]", "result": "only bound to one iron"}
    ]},
    {"smiles": "O=C(O)/C=C/C(=O)NNC(=O)c1cccnc1", "note": "[Compound 9]", "values": [
      {"measurement": "ESI-MS competition with NOG for binding to PHD2", "setting": "[1]", "result": "compete effectively with NOG for binding to PHD2"}
    ]},
    {"smiles": "O=C(O)/C=C/C(=O)NNC(=O)c1cc2ccccc2cn1", "note": "[Compound 14]", "values": [
      {"measurement": "HIF-1α upregulation", "setting": "HIF-1α [4]", "result": "almost no HIF-1α induction"}
    ]},
    {"smiles": "O=C(O)/C=C\\C(=O)NNC(=O)c1ccccn1", "note": "[Compound 4]", "values": [
      {"measurement": "PHD2 inhibition in initial two-concentration screening", "setting": "PHD2", "result": "weak PHD2 inhibitors"}
    ]},
    {"smiles": "O=C(O)CCC(=O)NNC(=O)c1cc2ccccc2cn1", "note": "[Compound 11]", "values": [
      {"measurement": "HIF-1α levels, free carboxylate compounds", "setting": "HIF-1α [2]; human hepatoma Hep3B cells, free acid form", "result": "did not up-regulate HIF-1α levels"},
      {"measurement": "ESI-MS competition with NOG for binding to PHD2", "setting": "[1]", "result": "compete effectively with NOG for binding to PHD2"}
    ]},
    {"smiles": "CC(=O)N(O)CCCCCNC(=O)CCC(=O)N(O)CCCCCNC(=O)CCC(=O)N(O)CCCCCN", "note": "[DFO, deferoxamine]", "values": [
      {"measurement": "HIF-1α stabilization", "setting": "HIF-1α [2]", "result": "induced HIF-1α stabilization"},
      {"measurement": "HIF-1α stabilization in presence of Fe(II)", "setting": "HIF-1α [2]", "result": "HIF-1α stabilization was not observed"}
    ]},
    {"smiles": "O=C(O)CNC(=O)c1nc(Cl)c2ccccc2c1O", "note": "[BIQ, 2-(1-chloro-4-hydroxyisoquinoline-3-carboxamido)acetic acid]", "values": [
      {"measurement": "Cell-based activity HIF-1α Induction", "setting": "HIF-1α [2]", "result": "Active"}
    ]}
  ]
}
